For test [1], the target named is T1, Cannabinoid receptor 1 (Homo sapiens, UniProt P21554). Put plainly: Displacement of [3H]-CP55940 from human CB1 receptor expressed in HEK-293-EBNA cell membranes after 90 mins by scintillation counting. Background: Loss of bound radioactivity is the signal in a displacement assay; it reports binding, not function.
A further test concerns the target Cannabinoid receptor 2 (Homo sapiens, UniProt P34972). Put plainly: Displacement of [3H]-CP55940 from human CB2 receptor expressed in HEK-293-EBNA cell membranes after 90 mins by scintillation counting. Put shortly: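 Competitive radioligand binding with [3H]CP55940 on membranes of HEK-293-EBNA cells transfected with human CB1 or CB2 receptor. Ki derived from IC50 by the Cheng-Prusoff equation. Mean ± SEM of two to four independent experiments, each run in triplicate.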

Test [2] deals with T1, Cannabinoid receptor 1. Put plainly: Binding affinity at CB1 receptor expressed in mouse HT22 cells at 1 uM incubated for 1 hr using strepavidin-Alexa Fluor 488 staining based by fluorescence microscopy. It is filed as cell-based. To be noted: HT-22. Put shortly: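 HT-22 mouse hippocampal cells transiently transfected with CB1 were incubated with the biotinylated probe at 1 μM for 1 h. Excess probe was removed and bound probe detected with streptavidin-Alexa Fluor 488. Nuclei were stained with Hoechst 33258 and imaged by fluorescence microscopy. Nontransfected cells, or an excess of HU210, served as specificity controls.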

Test [3] concerns the target T1, Cannabinoid receptor 1. Put plainly: Binding affinity at CB1 receptor expressed in mouse HT22 cells at 1 uM incubated for 1 hr using antiCB1-antibody based fluorescence microscopy. To be noted: HT-22. In kind it is cell-based. Put shortly:
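Transfected HT-22 cells were treated in sequence with the probe (1 μM, 1 h), streptavidin-Alexa 488, anti-CB1 antibody and an anti-rabbit Alexa 633 conjugate. Co-labelling was imaged by fluorescence microscopy in the red channel and as a merge.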

For test [4], the target named is T1, Cannabinoid receptor 1. Nature of the test: Binding affinity to CB1 receptor. A digest of the protocol: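 Radioligand competition binding on membranes of HEK-293-EBNA cells transfected with human CB1 receptor, displacing [3H]CP55940. Ki obtained from IC50 by the Cheng-Prusoff equation. Two to four independent experiments, each run in triplicate; mean ± SEM reported.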

The source made the active and inactive calls. The rule behind the calls is not given here.

Chain of Cannabinoid receptor 2 (P34972 whole entry): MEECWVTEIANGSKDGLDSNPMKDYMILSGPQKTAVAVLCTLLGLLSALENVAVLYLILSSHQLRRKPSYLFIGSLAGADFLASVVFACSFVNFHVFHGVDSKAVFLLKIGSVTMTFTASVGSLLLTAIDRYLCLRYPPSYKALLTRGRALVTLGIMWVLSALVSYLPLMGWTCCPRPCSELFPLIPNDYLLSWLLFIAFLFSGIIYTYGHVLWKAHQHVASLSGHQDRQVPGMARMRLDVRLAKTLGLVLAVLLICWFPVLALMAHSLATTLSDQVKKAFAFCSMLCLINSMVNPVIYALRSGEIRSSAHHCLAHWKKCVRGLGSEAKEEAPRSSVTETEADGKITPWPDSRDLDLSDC
T1 sequence (P21554 whole entry): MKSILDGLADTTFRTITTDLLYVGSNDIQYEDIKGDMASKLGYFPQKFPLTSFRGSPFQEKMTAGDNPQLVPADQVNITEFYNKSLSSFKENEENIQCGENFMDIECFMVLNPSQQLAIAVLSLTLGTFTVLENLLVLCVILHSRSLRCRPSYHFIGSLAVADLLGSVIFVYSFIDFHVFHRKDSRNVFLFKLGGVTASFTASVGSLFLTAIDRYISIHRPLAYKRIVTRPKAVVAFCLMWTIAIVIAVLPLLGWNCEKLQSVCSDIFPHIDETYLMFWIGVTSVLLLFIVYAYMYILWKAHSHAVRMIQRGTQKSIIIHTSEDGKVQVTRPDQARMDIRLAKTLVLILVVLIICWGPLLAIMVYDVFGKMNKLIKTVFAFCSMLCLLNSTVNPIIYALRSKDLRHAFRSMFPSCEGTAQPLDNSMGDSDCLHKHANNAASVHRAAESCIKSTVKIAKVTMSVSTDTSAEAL

What is called Ki is a dissociation constant, usually derived from enzyme kinetics or from competition with a known ligand. For `C[C@H](CO)NC(=O)CCC/C=C\C/C=C\C/C=C\C/C=C\CCCCOC(=O)CCCCCNC(=O)CCCC[C@@H]1SC[C@@H]2NC(=O)N[C@@H]21`, the Ki on Cannabinoid receptor 1 [1] was 2000 nM; on Cannabinoid receptor 2, > 2000 nM.

Take `CCCCC/C=C\C/C=C\C/C=C\C/C=C\CCCCOC(CO)CO`: the Ki at Cannabinoid receptor 1 [1] was 25 nM; on Cannabinoid receptor 2, > 1000 nM. Consider `C#CCCCC(=O)OCC(CO)OCCCC/C=C\C/C=C\C/C=C\C/C=C\CCCCC` (stereo not drawn), for which the values for the Ki on Cannabinoid receptor 1 [1] and on Cannabinoid receptor 2 were 84.7 nM and 84.9 nM, respectively. Consider `CCCCC/C=C\C/C=C\C/C=C\C/C=C\CCCCOC(CO)COC(=O)CCCCCNC(=O)CCCC[C@@H]1SC[C@@H]2NC(=O)N[C@@H]21` (stereo partly drawn), for which the Ki at Cannabinoid receptor 1 [1] amounted to 221 nM; at Cannabinoid receptor 2 it was 450 nM. Besides, the result on Cannabinoid receptor 1 [2] and on Cannabinoid receptor 1 [3] was Active. In the case of `O=C(CCCC[C@@H]1SC[C@@H]2NC(=O)N[C@@H]21)NCCCCCC(=O)OCCCC/C=C\C/C=C\C/C=C\C/C=C\CCCC(=O)NC1CC1`, the inhibitory constant (Ki) at Cannabinoid receptor 1 [1] and on Cannabinoid receptor 2 was > 2000 nM throughout. On to `CCCCC/C=C\C/C=C\C/C=C\C/C=C\CCCC(=O)OC(CO)CO` [2-ARACHIDONOYLGLYCEROL], for which the Ki on Cannabinoid receptor 2 worked out at 1300 nM. As for `CCCCCCC(C)(C)c1cc(O)c2c(c1)OC(C)(C)[C@@H]1CC=C(CO)C[C@@H]21`, on Cannabinoid receptor 1 [4], affinity was put at a Ki of 0.06 nM.

On to `Cc1cc(-c2cc(C(=O)NC3C4(C)CCC(C4)C3(C)C)nn2Cc2ccc(CNCCCCCCN)cc2)ccc1Cl` (stereo not drawn), for which the affinity at Cannabinoid receptor 2 corresponds to a Ki of 260 nM. For `CCCCC/C=C\C/C=C\C/C=C\C/C=C\CCCC(=O)N[C@H](C)COC(=O)CCCCCNC(=O)CCCC[C@@H]1SC[C@@H]2NC(=O)N[C@@H]21`, the Ki on Cannabinoid receptor 1 [1] is 2000 nM; on Cannabinoid receptor 2 it was > 2000 nM. For `C#CCCCC(=O)N[C@@H](Cc1ccc(C(=O)c2ccccc2)cc1)C(=O)OC[C@@H](C)NC(=O)CCC/C=C\C/C=C\C/C=C\C/C=C\CCCCC` the same measures were 2000 nM and > 2000 nM. As for `C#CCCCC(=O)OC[C@@H](C)NC(=O)CCC/C=C\C/C=C\C/C=C\C/C=C\CCCCC`, the Ki on Cannabinoid receptor 1 [1] was 2000 nM; on Cannabinoid receptor 2, > 2000 nM. Turning to `CCCCC/C=C\C/C=C\C/C=C\C/C=C\CCCC(=O)OC(CO)COC(=O)CCCCCNC(=O)CCCC[C@@H]1SC[C@@H]2NC(=O)N[C@@H]21` (stereo partly drawn), the figures for the inhibition constant Ki at Cannabinoid receptor 1 [1] and at Cannabinoid receptor 2 were > 5000 nM and 379 nM, respectively.

The values are drawn from ChEMBL document CHEMBL1799969, “Development of endocannabinoid-based chemical probes for the study of cannabinoid receptors” (J Med Chem, 2011).
